# pIC50: −log10 of the molar value. Calls of active or inactive are those of the source. The calls are words filed in the database; no cut-off is given here.
# Columns and labels:
# [1] = target: Histone-lysine N-methyltransferase, H3 lysine-79 specific (Homo sapiens) (UniProt Q8TEK3); assay: Inhibition of DOT1L (unknown origin) at 100 uM incubated for 15 mins followed by substrate addition measured after 60 mins by Alpha screen assay
# Summary of the method: (§1)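 DOT1L by AlphaScreen. Enzyme and substrate in 1x assay buffer, compound at 1% DMSO final. Enzyme preincubated with compound 15 min at room temperature, substrate added, reaction 60 min at room temperature. Acceptor/donor bead mix added and incubated 60 min at room temperature under subdued light.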
# [2] = target: Histone acetyltransferase KAT2A (Homo sapiens) (UniProt Q92830); assay: Inhibition of GCN5 (unknown origin) at 100 uM incubated for 15 mins followed by substrate addition measured after 60 mins by radioisotope assay
# [3] = target: T1, Protein arginine N-methyltransferase 6 (Homo sapiens, UniProt Q96LA8); assay: Inhibition of PRMT6 (unknown origin) incubated for 15 mins followed by substrate addition measured after 60 mins by AlphaLisa method
# Summary of the method: (§2)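 AlphaLISA. Enzyme and substrate in 1x assay buffer, compound at 1% DMSO final. Enzyme preincubated with compound 15 min at room temperature, then substrate added. Reaction 60 min at room temperature, then bead mix added and incubated 60 min under subdued light before signal read.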
# Target sequence in this assay (Q96LA8 whole entry): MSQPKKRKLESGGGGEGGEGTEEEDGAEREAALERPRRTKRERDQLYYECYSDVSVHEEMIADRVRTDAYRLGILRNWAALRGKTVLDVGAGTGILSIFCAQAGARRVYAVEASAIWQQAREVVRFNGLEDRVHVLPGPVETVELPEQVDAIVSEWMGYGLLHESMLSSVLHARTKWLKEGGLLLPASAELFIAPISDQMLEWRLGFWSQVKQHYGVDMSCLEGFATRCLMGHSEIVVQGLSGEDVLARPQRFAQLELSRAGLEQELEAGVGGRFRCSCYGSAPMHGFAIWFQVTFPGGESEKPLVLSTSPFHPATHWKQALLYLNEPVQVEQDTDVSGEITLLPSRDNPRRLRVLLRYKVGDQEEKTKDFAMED
# RS4-11 = assay: Cytotoxicity against human RS4:11 cells assessed as decrease in cell viability after 96 hrs by Cell-Titer Glo assay; assay type: functional, cell-based
# Summary of the method: (§3)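 Cells kept at 37°C, 5% CO2, exposed to compound or DMSO control for 96 h. Viability read by CellTiter-Glo luminescence after 2 min shaking to lyse and 10 min at room temperature. Triplicate wells, normalised to control cells. For long-term growth, log-phase seeding densities; cells counted and replated to the starting density with fresh compound on days 4 and 8.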
# [4] = target: Histone-lysine N-methyltransferase, H3 lysine-79 specific (Homo sapiens) (UniProt Q8TEK3); assay: Inhibition of DOT1L (unknown origin) at 50 uM incubated for 15 mins followed by substrate addition measured after 60 mins by Alpha screen assay; summary of the method: as §1
# REH = assay: Cytotoxicity against human REH cells assessed as decrease in cell viability after 96 hrs by Cell-Titer Glo assay; assay type: functional, cell-based; summary of the method: as §3
# [5] = target: Histone-lysine N-methyltransferase EHMT2 (Homo sapiens) (UniProt Q96KQ7); assay: Inhibition of G9a (unknown origin) at 50 uM incubated for 15 mins followed by substrate addition measured after 60 mins by AlphaLisa method; summary of the method: as §2
# [6] = target: T1, Protein arginine N-methyltransferase 6; assay: Inhibition of PRMT6 in human MV411 cells assessed as reduction in H3R2me2a levels after 48 hrs by Western blot analysis; assay type: cell-based
# Summary of the method: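 MV4-11 cells (37°C, 5% CO2) exposed to compound for 48 h across a range of doses. Histone H3R2 asymmetric dimethylation read by western blot. Membranes blocked in 5% milk/PBST, primary antibody overnight at 4°C, then 1:10000 HRP donkey anti-rabbit secondary for 1 h.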
# Target sequence in this assay (Q96LA8 whole entry, looked up): as the sequence (Q96LA8 whole entry) above
# [7] = target: Histone-lysine N-methyltransferase 2A (Homo sapiens) (UniProt Q03164); assay: Inhibition of MLL1 (unknown origin) at 100 uM incubated for 15 mins followed by substrate addition measured after 60 mins by AlphaLisa method; summary of the method: as §2
# [8] = target: N-lysine methyltransferase SMYD2 (Homo sapiens) (UniProt Q9NRG4); assay: Inhibition of SMYD2 (unknown origin) at 100 uM incubated for 15 mins followed by substrate addition measured after 240 mins by AlphaLisa method
# Summary of the method: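 SMYD2 AlphaLISA at 50 and 100 µM compound, 1% DMSO final. Enzyme preincubated 15 min at RT, then substrate added and reacted 240 min at RT. Bead mix added and incubated 60 min at RT in subdued light before reading.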
# [9] = target: Histone-lysine N-methyltransferase SUV39H1 (Homo sapiens) (UniProt O43463); assay: Inhibition of SUV39H1 (unknown origin) at 50 uM incubated for 15 mins followed by substrate addition measured after 60 mins by AlphaLisa method
# Summary of the method: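 SUV39H1 AlphaLISA at 50 and 100 µM compound, 1% DMSO final. Enzyme preincubated 15 min at room temperature, substrate reaction 60 min at RT. Bead mix then added for 60 min at RT in subdued light before signal collection.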
# [10] = target: DNMT3A2/3L complex (Homo sapiens) (UniProt Q9Y6K1+Q9UJW3); assay: Inhibition of DNMT3A/3L (unknown origin) at 100 uM incubated for 15 mins followed by substrate addition measured after 60 mins by radioisotope assay; assay type: protein-complex assay
# MV4-11 [11] = assay: Antiproliferative activity against human MV4-11 cells assessed as decrease in cell viability measured at day 4 by Cell-Titer Glo assay; assay type: functional, cell-based; conditions: MV4-11, 96 h; summary of the method: as §3
# [12] = target: Protein arginine N-methyltransferase 5 (Homo sapiens, UniProt O14744); assay: Inhibition of PRMT5 (unknown origin) incubated for 15 mins followed by substrate addition measured after 60 mins by AlphaLisa method; summary of the method: as §2
# MV4-11 [13] = assay: Antiproliferative activity against human MV4-11 cells assessed as decrease in cell viability at 0.1 to 1000 uM by Cell-Titer Glo assay; assay type: functional, cell-based; conditions: TDE = time-dependent effect; summary of the method: as §3
# MV4-11 [14] = assay: Upregulation of MNDA mRNA levels in human MV4-11 cells by qRT-PCR analysis; assay type: functional, cell-based
# Summary of the method: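 Treated MV4-11 cells analysed by SYBR Green qRT-PCR, with B2M as internal control. Fold change calculated by the ΔΔCt method. Samples run in triplicate and reported as mean ± SD.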
# Sequence of Histone-lysine N-methyltransferase, H3 lysine-79 specific (Homo sapiens) (Q8TEK3 whole entry, looked up): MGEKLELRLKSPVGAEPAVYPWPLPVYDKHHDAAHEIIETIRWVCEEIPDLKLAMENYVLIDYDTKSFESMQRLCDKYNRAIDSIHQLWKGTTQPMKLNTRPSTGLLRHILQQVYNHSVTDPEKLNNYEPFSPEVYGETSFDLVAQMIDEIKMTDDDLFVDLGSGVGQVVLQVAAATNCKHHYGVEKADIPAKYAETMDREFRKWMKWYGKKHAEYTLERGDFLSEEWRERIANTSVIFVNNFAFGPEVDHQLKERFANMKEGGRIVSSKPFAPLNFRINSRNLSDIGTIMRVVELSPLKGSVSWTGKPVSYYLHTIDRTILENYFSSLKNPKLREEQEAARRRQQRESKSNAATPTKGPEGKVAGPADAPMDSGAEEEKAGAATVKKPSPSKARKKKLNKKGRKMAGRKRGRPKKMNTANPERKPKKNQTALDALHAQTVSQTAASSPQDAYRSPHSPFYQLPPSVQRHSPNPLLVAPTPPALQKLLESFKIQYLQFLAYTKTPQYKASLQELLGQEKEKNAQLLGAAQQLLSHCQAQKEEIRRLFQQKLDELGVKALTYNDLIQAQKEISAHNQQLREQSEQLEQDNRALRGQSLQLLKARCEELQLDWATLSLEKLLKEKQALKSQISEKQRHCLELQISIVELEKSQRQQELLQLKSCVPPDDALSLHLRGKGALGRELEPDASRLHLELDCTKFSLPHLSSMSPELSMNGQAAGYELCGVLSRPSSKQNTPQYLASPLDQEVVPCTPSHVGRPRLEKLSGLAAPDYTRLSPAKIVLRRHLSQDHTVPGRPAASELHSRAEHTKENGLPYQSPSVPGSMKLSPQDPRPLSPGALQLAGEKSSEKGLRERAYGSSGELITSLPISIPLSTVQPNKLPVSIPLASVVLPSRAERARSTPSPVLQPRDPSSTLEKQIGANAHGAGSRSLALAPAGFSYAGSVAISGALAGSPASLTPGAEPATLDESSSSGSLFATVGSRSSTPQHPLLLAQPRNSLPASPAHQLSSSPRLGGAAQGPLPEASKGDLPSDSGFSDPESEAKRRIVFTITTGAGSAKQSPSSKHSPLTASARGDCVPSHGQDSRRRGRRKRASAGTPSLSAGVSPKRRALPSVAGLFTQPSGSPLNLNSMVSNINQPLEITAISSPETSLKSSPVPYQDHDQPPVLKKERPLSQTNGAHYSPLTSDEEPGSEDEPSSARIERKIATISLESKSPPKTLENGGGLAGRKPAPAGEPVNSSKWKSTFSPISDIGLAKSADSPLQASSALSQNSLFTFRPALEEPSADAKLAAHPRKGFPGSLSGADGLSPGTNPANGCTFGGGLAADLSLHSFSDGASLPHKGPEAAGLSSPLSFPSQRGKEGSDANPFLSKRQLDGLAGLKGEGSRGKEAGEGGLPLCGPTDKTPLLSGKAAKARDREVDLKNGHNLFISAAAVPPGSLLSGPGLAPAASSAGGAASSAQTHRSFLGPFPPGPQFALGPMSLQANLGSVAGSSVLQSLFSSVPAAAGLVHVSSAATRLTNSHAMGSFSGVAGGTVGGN
# Sequence of Histone-lysine N-methyltransferase EHMT2 (Homo sapiens) (Q96KQ7 whole entry): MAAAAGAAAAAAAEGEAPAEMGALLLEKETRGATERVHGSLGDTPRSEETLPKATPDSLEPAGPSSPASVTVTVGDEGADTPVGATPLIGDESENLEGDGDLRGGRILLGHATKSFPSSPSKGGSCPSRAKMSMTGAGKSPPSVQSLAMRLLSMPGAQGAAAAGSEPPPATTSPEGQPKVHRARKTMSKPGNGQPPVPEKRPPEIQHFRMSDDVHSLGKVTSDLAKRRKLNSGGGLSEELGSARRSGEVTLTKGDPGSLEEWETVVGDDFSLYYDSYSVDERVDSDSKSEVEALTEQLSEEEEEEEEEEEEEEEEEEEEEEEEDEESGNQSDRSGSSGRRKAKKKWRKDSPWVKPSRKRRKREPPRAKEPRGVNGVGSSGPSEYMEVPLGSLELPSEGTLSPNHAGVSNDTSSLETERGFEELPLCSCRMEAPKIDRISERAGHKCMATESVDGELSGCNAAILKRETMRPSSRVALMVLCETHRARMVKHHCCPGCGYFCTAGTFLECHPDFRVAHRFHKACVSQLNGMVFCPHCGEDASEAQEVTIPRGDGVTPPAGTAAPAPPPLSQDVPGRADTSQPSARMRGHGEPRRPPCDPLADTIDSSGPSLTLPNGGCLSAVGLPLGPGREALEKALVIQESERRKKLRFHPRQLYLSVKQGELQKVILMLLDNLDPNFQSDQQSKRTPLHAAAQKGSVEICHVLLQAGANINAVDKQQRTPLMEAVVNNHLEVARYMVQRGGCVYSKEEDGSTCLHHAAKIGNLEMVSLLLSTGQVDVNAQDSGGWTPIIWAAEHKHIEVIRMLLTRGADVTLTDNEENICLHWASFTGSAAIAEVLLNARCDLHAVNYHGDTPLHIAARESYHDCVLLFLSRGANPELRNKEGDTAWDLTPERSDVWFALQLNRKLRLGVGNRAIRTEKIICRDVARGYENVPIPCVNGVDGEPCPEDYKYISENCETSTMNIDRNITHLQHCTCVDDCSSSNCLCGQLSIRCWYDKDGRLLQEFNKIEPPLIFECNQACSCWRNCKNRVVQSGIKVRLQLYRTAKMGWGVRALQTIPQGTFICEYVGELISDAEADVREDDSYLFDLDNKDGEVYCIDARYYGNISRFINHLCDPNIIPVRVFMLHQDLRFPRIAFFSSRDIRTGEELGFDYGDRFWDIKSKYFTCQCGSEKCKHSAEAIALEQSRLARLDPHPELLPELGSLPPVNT
# Sequence of N-lysine methyltransferase SMYD2 (Homo sapiens) (Q9NRG4 whole entry): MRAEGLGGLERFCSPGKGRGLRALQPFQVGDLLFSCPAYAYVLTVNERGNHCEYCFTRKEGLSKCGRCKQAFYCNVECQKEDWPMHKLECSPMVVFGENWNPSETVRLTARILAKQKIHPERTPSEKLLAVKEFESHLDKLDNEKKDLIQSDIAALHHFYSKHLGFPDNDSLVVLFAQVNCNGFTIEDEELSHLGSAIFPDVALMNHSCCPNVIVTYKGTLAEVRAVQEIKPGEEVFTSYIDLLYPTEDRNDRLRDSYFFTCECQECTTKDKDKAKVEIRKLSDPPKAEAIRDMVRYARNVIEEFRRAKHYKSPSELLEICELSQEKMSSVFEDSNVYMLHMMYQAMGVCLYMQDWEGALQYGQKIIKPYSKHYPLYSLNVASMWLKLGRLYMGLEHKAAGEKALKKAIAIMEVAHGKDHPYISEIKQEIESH
# Sequence of Histone-lysine N-methyltransferase SUV39H1 (Homo sapiens) (O43463 whole entry): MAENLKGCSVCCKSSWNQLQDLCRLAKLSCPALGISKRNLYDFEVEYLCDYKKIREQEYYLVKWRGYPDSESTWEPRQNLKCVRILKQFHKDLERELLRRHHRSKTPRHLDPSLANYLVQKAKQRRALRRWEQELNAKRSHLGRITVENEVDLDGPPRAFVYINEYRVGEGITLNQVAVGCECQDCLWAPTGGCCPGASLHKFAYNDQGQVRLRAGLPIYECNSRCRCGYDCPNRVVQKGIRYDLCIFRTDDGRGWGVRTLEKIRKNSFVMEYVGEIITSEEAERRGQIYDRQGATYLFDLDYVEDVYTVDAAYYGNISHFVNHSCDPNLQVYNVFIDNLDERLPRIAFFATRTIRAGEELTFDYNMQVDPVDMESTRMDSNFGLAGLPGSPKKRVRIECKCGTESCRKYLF
# Sequence of Histone acetyltransferase KAT2A (Homo sapiens) (Q92830 2-837 limits assumed): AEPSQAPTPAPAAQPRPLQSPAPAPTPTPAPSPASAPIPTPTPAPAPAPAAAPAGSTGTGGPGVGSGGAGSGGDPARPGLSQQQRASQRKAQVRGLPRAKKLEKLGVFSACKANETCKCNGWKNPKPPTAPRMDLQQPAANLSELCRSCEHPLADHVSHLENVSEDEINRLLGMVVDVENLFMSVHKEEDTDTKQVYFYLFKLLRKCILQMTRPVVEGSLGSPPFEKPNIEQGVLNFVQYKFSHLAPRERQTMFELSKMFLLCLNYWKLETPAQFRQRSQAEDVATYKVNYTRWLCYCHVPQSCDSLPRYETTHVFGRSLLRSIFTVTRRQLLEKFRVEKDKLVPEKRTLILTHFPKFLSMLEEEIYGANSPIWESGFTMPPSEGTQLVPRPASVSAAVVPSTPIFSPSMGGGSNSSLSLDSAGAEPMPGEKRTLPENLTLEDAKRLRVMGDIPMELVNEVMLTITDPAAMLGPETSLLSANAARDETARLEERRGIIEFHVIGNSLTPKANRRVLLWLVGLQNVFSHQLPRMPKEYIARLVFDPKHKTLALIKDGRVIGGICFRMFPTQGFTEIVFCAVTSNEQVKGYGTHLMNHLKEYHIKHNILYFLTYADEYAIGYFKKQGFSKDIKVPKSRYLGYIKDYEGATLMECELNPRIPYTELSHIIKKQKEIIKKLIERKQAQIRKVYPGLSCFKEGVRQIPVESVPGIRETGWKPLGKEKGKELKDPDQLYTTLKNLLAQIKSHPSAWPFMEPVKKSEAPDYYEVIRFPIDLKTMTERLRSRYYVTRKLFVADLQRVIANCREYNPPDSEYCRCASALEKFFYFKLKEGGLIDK
structure (smiles),measurement,setting,value
CN(CCN)Cc1ccccc1Sc1ccccc1Cl,inhibition,[1],Active
same,inhibition,[2],Active
same,pIC50,[3],8.92
same,Activity,RS4-11,Dose-dependent effect
same,inhibition,[4],Active
same,Activity,REH,Dose-dependent effect
same,inhibition,[5],Active
same,inhibition,[6],Dose-dependent effect
same,inhibition,[7],Active
same,inhibition,[8],Active
same,inhibition,[9],Active
same,inhibition,[10],Active
same,pIC50,MV4-11 [11],5.34
same,pIC50,[12],< 4.00
same,Activity,MV4-11 [13],Tde
same,Activity,MV4-11 [14],Active
